Results of several laboratories.
Protocols differ between the studies behind these lines.
Mode: inhibitor
rep main protease: Replicase polyprotein 1ab, main protease (rep, Severe acute respiratory syndrome coronavirus 2, UniProt P0DTD1)
rep papain-like protease: Replicase polyprotein 1ab, papain-like protease (rep, Severe acute respiratory syndrome coronavirus 2, UniProt P0DTD1)

| SMILES | target | assay | system | conditions | inhibition [%] |
| --- | --- | --- | --- | --- | --- |
| NC(=O)CSc1nnc2c3ccccc3nc(-c3ccc(F)cc3)n12 | rep main protease | enzyme activity | – | 20 µM | 20.1 |
| O=c1[nH]c(CCl)nc2sc3c(c12)CCCC3 | rep main protease | enzyme activity | – | 20 µM | 29.2 |
| CC(C)C[C@H](NC(=O)[C@@H](NC(=O)OCc1ccccc1)C(C)(C)C)C(=O)N(C)N(C#N)CCC(N)=O | rep main protease | enzyme activity, fluorescence | – | 50 µM, pH 7.2 | 100 |
| Cn1c(C(=O)Nc2ccc3c(c2)OCCO3)cc2c(=O)n3ccccc3nc21 | rep main protease | enzyme activity | – | 100 µM | 71 |
| O=C(NCc1ccccn1)Nc1csc2ccccc12 | rep main protease | enzyme activity | – | 20 µM | -3.23 |
| COc1ccc(OC)c2c1C(=O)C=CC2=O | rep main protease | enzyme activity | – | 0.1 µM | 8.9 |
| C[C@@H]1O[C@@H](O[C@@H]2[C@@H](O)[C@H](OCCc3ccc(O)c(O)c3)O[C@H](CO)[C@H]2OC(=O)/C=C/c2ccc(O)c(O)c2)[C@H](O)[C@H](O)[C@H]1O | rep papain-like protease | enzyme activity | – | 50 µM | 15.6 |
| O=C(CCc1ccc(O)cc1)c1c(O)cc(O)cc1O[C@@H]1O[C@H](CO)[C@@H](O)[C@H](O)[C@H]1O | rep main protease | enzyme activity, FRET | – | 10 µM, 10 min | 25 to 50 |
| CN(C)C(=O)COC(=O)Cc1ccc(OC(=O)c2ccc(NC(=N)N)cc2)cc1 | rep main protease | enzyme activity | – | 10 µM | 6 |
| N#CC(c1ccc2c(c1)OCO2)N(Cc1ccccc1)C(=O)c1sc2ccccc2c1Cl (stereo not drawn) | rep main protease | enzyme activity | – | 20 µM | 8.09 |
| COc1cc(C[C@@H](C)[C@@H](C)Cc2cc(O)c(OC)c(OC)c2)cc(O)c1OC | rep papain-like protease | enzyme activity, FRET | – | 8 µM | 51.4 |
| Cc1cc(OCc2ccccc2)c2c(c1)C(=O)C=CC2=O | rep main protease | enzyme activity | – | 0.1 µM | 28.1 |
| O=C(NC[C@H](NC(=O)c1cn[nH]c1-c1ccccn1)c1ccc2ccccc2c1)c1cn[nH]c1 | rep main protease | enzyme activity | – | 5 µM | 10.7 |
| Cc1ccc2nc(Cl)c(/C=N/c3cccc([N+](=O)[O-])c3)cc2c1 | rep papain-like protease | enzyme activity | – | 100 µM | 21.7 |
| CCC(=O)Oc1cccc2c1C(=O)C=CC2=O | rep main protease | enzyme activity | – | 10 µM | 102 |
| O=C(O)[C@H]1O[C@@H](Oc2cc3oc(-c4ccccc4)cc(=O)c3c(O)c2O)[C@H](O)[C@@H](O)[C@@H]1O | rep main protease | enzyme activity | – | 10 µM | 68.9 |
| Cc1ccc2nc(Cl)c(/C=N/NC(=O)c3ccncc3)cc2c1 | rep papain-like protease | enzyme activity | – | 10 µM | 9.2 |
| NC(=O)c1c[nH]c(Cc2ccccc2)cc1=O | rep main protease | enzyme activity | – | 20 µM | 10.9 |
| O=C1C=CC(=O)c2c(O)cccc21 | rep main protease | enzyme activity | – | 10 µM | 102 |
| Cc1ccc(NC2C=CS(=O)(=O)C2)cc1 (stereo not drawn) | rep main protease | enzyme activity | – | 20 µM | 2.03 |
| O=C(Oc1cc(Cl)cc([N+](=O)[O-])c1)c1cccc2[nH]ccc12 | rep main protease | enzyme activity, fluorescence | – | 10 µM, pH 7.2 | 1 |
| COc1cccc2c1C(=O)C(C(C)=O)=CC2=O | rep main protease | enzyme activity | – | 1 µM | 94.3 |
| O=C(/C=C/c1ccc(O)c(O)c1)OC1CC(OC(=O)/C=C/c2ccc(O)c(O)c2)(C(=O)O)CC(O)C1O (stereo not drawn) | rep main protease | enzyme activity | – | 10 µM | 27.8 |
| COc1ccc(/C=C\C(=O)NC(=S)Nc2ccc(S(=O)(=O)NC(N)=O)cc2)cc1OC | rep main protease | enzyme activity | – | 100 µg/mL | 0 |
| O=C(NC[C@H](NC(=O)c1cncc2ccccc12)c1ccc2ccccc2c1)c1cnc[nH]1 | rep main protease | enzyme activity | – | 5 µM | 18.9 |
| COCOc1cc(C)cc2c1C(=O)C=CC2=O | rep main protease | enzyme activity | – | 1 µM | 4.6 |

| SMILES | target | assay | system | conditions | inhibition [%] |
| --- | --- | --- | --- | --- | --- |
| CCc1ccc(NC(=O)c2cc3c(=O)n4ccccc4nc3n2C)cc1 | rep main protease | enzyme activity | – | 1 µM | 11 |
| c1cc(CN2CCCNCCNCCCNCC2)ccc1CN1CCCNCCNCCCNCC1 | rep main protease | enzyme activity in cells | HEK-293T | 20 µM | -0.49 |
| O=c1c(O)c(-c2ccc(O)c(O)c2)oc2cc(O)cc(O)c12 | rep main protease | enzyme activity, FRET | – | 10 µM, 10 min | > 50 |
| Cn1c(C(=O)Nc2ccc(Cl)cc2)cc2c(=O)n3ccccc3nc21 | rep main protease | enzyme activity | – | 1 µM | 7.4 |
| O=C(O)[C@H]1O[C@@H](Oc2cc3oc(-c4ccc(O)cc4)cc(=O)c3c(O)c2O)[C@H](O)[C@@H](O)[C@@H]1O | rep papain-like protease | enzyme activity | – | 50 µM | 41.8 |
| C=C1C(=O)OC2C1C(O)CC1(C)C(O)CCC(C=O)C21 (stereo not drawn) | rep main protease | enzyme activity | – | 20 µM | -62 |
| CC[PH](CC)(CC)[Au][S][C@@H]1O[C@H](COC(C)=O)[C@@H](OC(C)=O)[C@H](OC(C)=O)[C@H]1OC(C)=O | rep main protease | enzyme activity | – | 20 µM | 100 |
| C/N=c1\nc(-c2ccccc2)n(-c2ccccc2)s1 | rep main protease | enzyme activity | – | 1 µM | 96.3 |
| CC(=O)Nc1ccc(-c2cnc(/N=C\c3cc4ccccc4nc3Cl)s2)cc1 | rep papain-like protease | enzyme activity | – | 100 µM | 97.2 |
| CC1(C)C=Cc2cc(-c3coc4cc(O)cc(O)c4c3=O)ccc2O1 | rep main protease | enzyme activity | – | 8 µM | 11.8 |
| CCOC(=O)COc1cc(C)cc2c1C(=O)C=CC2=O | rep main protease | enzyme activity | – | 10 µM | 97.5 |
| CN(C(=O)[C@H](Cc1ccccc1)NC(=O)[C@@H](NC(=O)OCc1ccccc1)C(C)(C)C)N(C#N)CCC(N)=O | rep main protease | enzyme activity, fluorescence | – | 50 µM, pH 7.2 | 100 |
| Cc1cc(NC(=O)c2cc3c(=O)n4cccc(C)c4nc3n2C)ccc1Br | rep main protease | enzyme activity | – | 100 µM | 59 |
| O=C(O)[C@]1(O)C[C@@H](O)[C@@H](O)[C@H](O)C1 | rep main protease | enzyme activity, FRET | – | 10 µM, 10 min | < 25 |
| CC(=O)N[C@H](CCCCN)C(=O)N[C@H](Cc1c[nH]c2ccccc12)C(=O)N[C@H](CO)C(=O)N[C@H](Cc1ccc(O)cc1)C(=O)N[C@H](CCC(N)=O)C(=O)N1CCC[C@@H]1C(=O)N[C@@H](C(=O)N[C@H](Cc1c[nH]c2ccccc12)C(=O)N[C@H](CC(=O)O)C(=O)N[C@H](Cc1c[nH]c2ccccc12)C(=O)N[C@@H](C(=O)N[C@H](Cc1c[nH]c2ccccc12)C(=O)N[C@H](CO)C(=O)N[C@H](CCC(=O)O)C(=O)N[C@H](Cc1c[nH]cn1)C(=O)N[C@H](C)C(=O)N[C@H](CCCNC(=N)N)C(N)=O)[C@H](C)O)[C@H](C)O | rep main protease | enzyme activity, fluorescence | – | 140 µM | 100 |
| Cc1ncc(/C=C\C(=O)NC[C@@H]2CC3(CCC3)CN2C(=O)[C@@H]2CC(=O)NC(=O)N2)c(=O)[nH]1 | rep main protease | enzyme activity | – | 5 µM | 16.1 |
| Cc1ccc(NC(=O)c2cc3c(=O)n4cccc(C)c4nc3n2C)cc1Cl | rep main protease | enzyme activity | – | 100 µM | 37 |
| C[C@@H]1O[C@@H](OC[C@H]2O[C@@H](OCCc3ccc(O)c(O)c3)[C@H](OC(=O)/C=C/c3ccc(O)c(O)c3)[C@@H](O)[C@@H]2O)[C@H](O)[C@H](O)[C@H]1O | rep main protease | enzyme activity | – | 100 µM | 99.3 |
| CN(C)C(=S)SC(=S)N(C)C | rep main protease | enzyme activity | – | 20 µM | -6.7 |
| Cc1cccn2c(=O)c3cc(C(=O)Nc4ccc(N(C)C)cc4)n(C)c3nc12 | rep main protease | enzyme activity | – | 1 µM | 3.5 |
| O=C(O)c1cc(N(Cc2ccccc2O)Cc2cc(O)ccc2O)ccc1O | rep main protease | enzyme activity | – | 20 µM | -1.57 |
| O=c1cc(-c2ccc(O)cc2)oc2cc(O)c(O)c(O)c12 | rep papain-like protease | enzyme activity | – | 50 µM | 65.7 |
| COc1cc(C)cc2c1C(=O)C=CC2=O | rep main protease | enzyme activity | – | 10 µM | 90.4 |
| CC(C(=O)NC[C@H](NC(=O)c1[nH]nc2nc[nH]c(=O)c12)c1ccc2ccccc2c1)=C1CCC1 | rep main protease | enzyme activity | – | 5 µM | 15.1 |
| Cc1cccc2cc(/C=N\c3ccc(-c4nc5ccccc5[nH]4)cc3)c(Cl)nc12 | rep papain-like protease | enzyme activity | – | 10 µM | 10.1 |
